“Also recorded” adds a separate entry of the source.
What was measured:
[1] = system: rats subjected to tMCAO; assay: Morris water maze after tMCAO; format: in vivo; settings: rat tMCAO, intranasal days 5-11
Summary of the method: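 Rats were habituated to the maze (180 cm diameter, opacified water, drained daily) 1 day beforehand. In learning trials, rats swam up to 60 s to reach a hidden platform 1.2 cm below the surface. A probe trial without the platform ran 24 h after the last learning trial. Swimming was recorded by overhead video tracking.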

[2] = system: extracellular GABA ([GABA]o); assay: Extracellular GABA in peri-infarct cortex; format: in vivo, mouse; settings: intranasal administration; Figure S6A; n = 5
Summary of the method: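 A CMA7 microdialysis probe was placed in peri-infarct cortex (AP 0, ML −0.65, DV −1.5 mm from bregma). It was perfused at 1 μL/min with bicarbonate-buffered saline containing 10 mM glucose. Dialysate was collected in 20-min fractions over 2 h, and the second fraction was analysed. GABA was measured by ELISA (activator, 37°C for 15 min in the dark, stop solution, A450).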

[3] = biological target: GAT-1-Synt1A interaction (Rattus norvegicus, UniProt P23978); assay: Co-IP of Synt1A-GAT-1 complexes after tMCAO; format: in vivo; settings: intranasally given days 5-11 after stroke
Summary of the method: (§1)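 Dissected tissue was lysed on ice for 30 min in ice-cold RIPA buffer (50 mM Tris-HCl pH 7.4, 150 mM NaCl, 1 mM EDTA, 1% NP-40, 0.1% SDS, 0.5% deoxycholate, protease inhibitors). Lysates were spun at 12,000 ×g for 15 min at 4°C, and supernatant was precleared 1 h at 4°C with protein G magnetic beads before co-IP. Blots were probed with anti-GAT-1 (1:4000) and anti-syntaxin1A (1:4000).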

[4] = system: infarct volume; assay: Infarct volume; format: in vivo; settings: Nissl staining 12 days after stroke; n = 8
Summary of the method: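 Coronal 40 μm vibratome sections were stained in Nissl solution at 40°C for 10 min. Infarct size was measured on microscope images.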

[5] = system: mice with photothrombotic stroke; assay: Motor function; format: in vivo, mouse
Summary of the method: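 Photothrombotic stroke was induced with rose bengal, holding body temperature at 37 ± 0.5°C. For grid walking, each mouse walked freely for 5 min on a wire grid 50 cm high. For the cylinder task, mice explored a clear cylinder (15 cm tall, 10 cm diameter) for 5 min, and only rears with both forelimbs clearly visible were timed. Tests ran 7 days before stroke and at set days after stroke.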

[6] = system: extracellular GABA ([GABA]o); assay: Extracellular GABA after tMCAO; format: in vivo, rat; settings: intranasal delivery; Figure 6F; n = 5
[7] = system: pyramidal neurons in the peri-infarct cortex; assay: Fiber photometry of GCaMP6s Ca2+ signal; format: in vivo, mouse; settings: intranasal administration; Figures S6F, S6G
Summary of the method: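 AAV-CaMKII-GCaMP6s was injected into the peri-infarct cortex (AP 0, ML −2.0, DV −1.3 mm from bregma). An optical fibre (230 μm OD, 0.37 NA) was implanted at the same site. GCaMP6s fluorescence was excited with a 488 nm LED at 20 μW at the fibre tip and recorded by fibre photometry.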

[8] = Concentration of ZLQ-3-1 in brain tissue; format: in vivo, rat; settings: intranasal delivery; brain homogenate, LC-MS/MS
Summary of the method: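 Brain tissue was quantified by LC-MS/MS with verapamil run alongside. The test compound eluted at 1.45 min and verapamil at 1.65 min.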

[9] = system: mice; assay: Conditioned place preference; format: in vivo, mouse; settings: n = 10
Summary of the method: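 During pretest and test, mice had free access to both chambers for 15 min. Vehicle-group mice received vehicle injections morning and afternoon; all other steps matched the compound group. Apparatus was cleaned with 75% alcohol after each pretest, training and test session.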

[10] = biological target: GAT-1 (Mus musculus, UniProt P31648); assay: 3H-GABA uptake assay in cultured neurons; format: cell-based; settings: 1 h drug preincubation; 10 nM 3H-GABA + 30 μM GABA, 37°C 1 h; n = 5
Summary of the method: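 Primary cortical neurons from E16 mice were grown on poly-L-ornithine in Neurobasal with 2% B27. Cells were rinsed twice in 37°C HBSS, equilibrated 10 min, then preincubated 1 h in drug-containing HBSS. Uptake was started with 3H-GABA (10 nM final) plus unlabeled GABA (30 μM final), 37°C for 1 h. It was stopped by three ice-cold HBSS washes, solubilised in 0.1 M NaOH, and read by scintillation counting plus BCA protein assay. Analysis used a two-tailed t test.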

[11] = system: GAT-1; assay: 3H-GABA uptake in HEK293 cells overexpressing GAT-1; format: cell-based; settings: n = 5
Summary of the method: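 HEK293 cells were kept in MEM with 10% FBS and transduced with lentiviral GAT-1-EGFP. These GAT-1-overexpressing cells were incubated with peptide (100 nM), or with the mutant control peptide at the same concentration, before 3H-GABA uptake was measured.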

[12] = system: rats subjected to tMCAO; assay: Sensorimotor function after tMCAO; format: in vivo; settings: rat tMCAO, intranasal days 5-11 after stroke
Summary of the method: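 For grid walking, rats walked 5 min on a wire grid 60 cm high. For the cylinder task, rats explored a cylinder (30 cm tall, 20 cm diameter) for 5 min. For sticky tape, rats were handled 30 min/day for 3 days first. Ratio of interest = seconds attending to stimulus/30, averaging the best two trials. Sticky-tape ratio = left forepaw ratio/right forepaw ratio.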

[13] = biological target: GAT-1-Synt1A complex (Mus musculus, UniProt P31648); format: in vivo; settings: intranasally given days 5-11 after photothrombotic stroke; n = 5
Summary of the method: as §1

[14] = system: mice; assay: Open field test; format: in vivo, mouse; settings: 5 min; n = 14
[15] = system: layer 5 peri-infarct pyramidal neurons; assay: Whole-cell recordings in acute brain slices from treated mice; format: in vivo, mouse; settings: intranasal administration
[16] = 5 mg/kg intranasally days 5-11 after stroke, test day 12

Glucose-D-Arg-Dmt-Cha-D-Lys-D-Arg-NH2 [ZLQ-3-1]
swimming speed [1]: did not affect swimming speed
target entries in the probe test [1]: increased target entries
time spent in target quadrant in the probe test [1]: increased
latency (time to reach the platform) ([1]; training trials): significantly decreased latency
stroke-induced increase in extracellular GABA [2]: reversed stroke-induced increases in extracellular GABA
stroke-induced GAT-1-Synt1A interaction in the hippocampus [3]: reversed stroke-induced GAT-1-Synt1A interaction
stroke-induced GAT-1-Synt1A interaction in the peri-infarct cortex [3]: reversed stroke-induced GAT-1-Synt1A interaction
infarct volume [4]: did not change infarct volume
impairment of motor functions, intranasal 5 mg/kg [5, 16]: attenuated the impairment of motor functions
motor functional recovery of ZLQ-3-1-treated versus ZLQ-3-treated mice [5, 16]: better motor functional recovery than ZLQ-3-treated mice
impairment of motor functions, intraperitoneal dosing ([5]; 2.5, 5, 10, or 20 mg/kg i.p. days 5-11 after stroke, test day 12): attenuated the impairment of motor functions dose dependently
long-term motor functional recovery, WT mice ([5]; intranasal treatment days 5-11 after stroke, Figure S5K): long-lasting motor functional recovery effects
stroke-induced increase in [GABA]o in the peri-infarct cortex [6]: reversed
stroke-induced decline in cortical excitability, WT mice [7]: prevented stroke-induced decline in cortical excitability
brain exposure of ZLQ-3-1 (time course of concentrations in brain tissue) [8]: rapid and long-lasting brain exposure; also recorded: high brain exposure
conditioned place preference [9]: did not affect
3H-GABA uptake in cultured neurons [10]: significantly increased ^3H-GABA uptake
reuptake of GABA by GAT-1, HEK293 cells overexpressing GAT-1 [11]: did not directly affect the reuptake of GABA by GAT-1
foot faults in the grid-walking task [12]: decreased foot faults
forelimb sticky-tape ratio in modified sticky-tape test [12]: increased forelimb sticky-tape ratio
forelimb symmetry index in the cylinder task [12]: decreased
somatosensory and motor functions ([12]; tests days 4, 12, 19, 26): significantly improved somatosensory and motor functions
stroke-induced GAT-1-Synt1A interaction, intranasal dosing [13]: reversed stroke-induced GAT-1-Synt1A interaction
locomotor activity (open field test: total distance, velocity) [14]: did not affect locomotor activity
stroke-induced increase in tonic inhibition ([15]; Figures S6B, S6C): reversed stroke-induced increases
inhibitory synaptic transmission (sIPSC) ([15]; Figures S6D, S6E): increased inhibitory synaptic transmission

Source: publication PMC11604526 (Cell Reports Medicine, 2024)
